The structures appear in SMILES notation. Converted amounts (≈) assume the structure as drawn. A value given as a limit tells only on which side of the number the result lay.

Test [1] deals with T1, Beta-ketoacyl-[acyl-carrier-protein] synthase III (Haemophilus influenzae (strain ATCC 51907 / DSM 11121 / KW20 / Rd), UniProt P43711).
T1 sequence (P43711 whole entry): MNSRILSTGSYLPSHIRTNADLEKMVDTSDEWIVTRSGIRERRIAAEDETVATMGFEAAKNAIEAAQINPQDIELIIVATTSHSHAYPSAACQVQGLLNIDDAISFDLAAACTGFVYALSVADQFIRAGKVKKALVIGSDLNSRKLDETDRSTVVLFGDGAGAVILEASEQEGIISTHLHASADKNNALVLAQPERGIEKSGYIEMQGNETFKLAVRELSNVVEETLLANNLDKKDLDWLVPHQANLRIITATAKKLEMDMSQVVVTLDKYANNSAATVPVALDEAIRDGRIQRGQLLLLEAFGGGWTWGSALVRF
The experiment in a line: Inhibitory concentration against Haemophilus influenzae beta-Ketoacyl-acyl carrier protein synthase III. An outline of the steps:
(§1)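 Coupled FabD/FabH radiometric assay with His-tagged or tagless FabH expressed in E. coli BL21(DE3). The mix held 100 mM sodium phosphate pH 7.0, 2 mM DTT, 1 mM MgCl₂, 12.5 µM E. coli holo-ACP, 10 nM FabD and 3-5 nM FabH. Malonyl-CoA was added for 1 min, then acetyl-CoA plus [³H]acetyl-CoA, NADH and NADPH for 19 min. TCA-precipitated protein was counted by liquid scintillation; DMSO ≤2% final.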

For test [2], the target named is T2, Beta-ketoacyl-[acyl-carrier-protein] synthase III (Streptococcus pyogenes serotype M3 (strain ATCC BAA-595 / MGAS315), UniProt P0DB00).
T2 sequence (P0DB00 whole entry): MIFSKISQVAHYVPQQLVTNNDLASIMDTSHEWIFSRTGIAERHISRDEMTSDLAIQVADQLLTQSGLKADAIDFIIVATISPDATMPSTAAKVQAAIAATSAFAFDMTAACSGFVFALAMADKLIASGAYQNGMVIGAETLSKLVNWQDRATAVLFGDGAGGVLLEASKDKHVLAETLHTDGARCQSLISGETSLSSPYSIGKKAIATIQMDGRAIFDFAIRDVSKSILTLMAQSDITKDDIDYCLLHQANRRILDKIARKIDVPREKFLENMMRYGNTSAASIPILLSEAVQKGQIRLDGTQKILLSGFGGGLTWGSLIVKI
As to the kind of experiment: Inhibitory concentration against Streptococcus pyogenes beta-Ketoacyl-acyl carrier protein synthase III. An outline of the steps:
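S. pyogenes FabH (10 nM, His-tagged or tagless, expressed in E. coli BL21(DE3)) was run in a coupled assay with 10 nM FabD, 12.5 µM holo-ACP, 100 mM sodium phosphate pH 7.0, 2 mM DTT and 1 mM MgCl₂. Malonyl-CoA was added for 1 min, then [³H]acetyl-CoA/acetyl-CoA with NADH and NADPH for 19 min. The reaction was stopped with cold TCA and the pellet read by scintillation. Inhibitor DMSO ≤2%.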

For test [3], the target named is T3, Beta-ketoacyl-[acyl-carrier-protein] synthase III (Enterococcus faecalis (strain ATCC 700802 / V583), UniProt Q820T1).
T3 sequence (Q820T1 whole entry): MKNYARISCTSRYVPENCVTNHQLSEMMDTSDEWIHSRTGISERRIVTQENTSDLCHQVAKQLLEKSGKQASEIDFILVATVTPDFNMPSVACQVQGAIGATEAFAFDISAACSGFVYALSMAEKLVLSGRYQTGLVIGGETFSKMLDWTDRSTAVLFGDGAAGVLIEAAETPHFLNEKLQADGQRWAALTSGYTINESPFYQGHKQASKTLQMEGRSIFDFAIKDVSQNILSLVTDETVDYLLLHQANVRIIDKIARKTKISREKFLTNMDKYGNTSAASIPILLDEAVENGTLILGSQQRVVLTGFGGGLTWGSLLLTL
As to the kind of experiment: Inhibitory concentration against Enterococcus faecalis beta-Ketoacyl-acyl carrier protein synthase III. An outline of the steps: as §1

For test [4], the target named is T4, Beta-ketoacyl-[acyl-carrier-protein] synthase III (Staphylococcus aureus subsp. aureus Mu50, UniProt P68795).
T4 sequence (P68795 whole entry): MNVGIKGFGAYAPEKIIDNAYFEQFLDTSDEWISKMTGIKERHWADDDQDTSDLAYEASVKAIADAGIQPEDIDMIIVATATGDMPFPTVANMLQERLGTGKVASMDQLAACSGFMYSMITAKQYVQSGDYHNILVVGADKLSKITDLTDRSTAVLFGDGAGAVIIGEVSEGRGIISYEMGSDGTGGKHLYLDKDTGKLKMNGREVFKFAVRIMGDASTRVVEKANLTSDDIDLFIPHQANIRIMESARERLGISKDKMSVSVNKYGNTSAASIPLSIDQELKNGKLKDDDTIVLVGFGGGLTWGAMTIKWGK
The experiment in a line: Inhibitory concentration against Staphylococcus aureus beta-Ketoacyl-acyl carrier protein synthase III. An outline of the steps: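 Coupled FabD/FabH radiometric assay, 100 µL final, pH 7.0: 100 mM sodium phosphate, 2 mM DTT, 1 mM MgCl2, 12.5 µM E. coli holo-ACP, 10 nM FabD, 20 nM S. aureus FabH (His-tagged or tagless, expressed in E. coli BL21(DE3)). FabD started with malonyl-CoA for 1 min. Acetyl-CoA plus [3H]acetyl-CoA, NADH and NADPH then added; FabH reaction 19 min. Stopped with TCA; pellet counted by liquid scintillation. DMSO ≤2% final.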

The test system of test [5] is Streptococcus pyogenes. The experiment in a line: Minimum inhibitory concentration against Streptococcus pyogenes NZ131. Type of test: functional.
A short description of test [6]: Minimum inhibitory concentration against Enterococcus faecalis VRE 583. It is filed as functional, Enterococcus faecalis V583.
The subject of test [7] is Staphylococcus aureus. The experiment in a line: Minimum inhibitory concentration against Staphylococcus aureus MRSA 703. It is filed as functional.
Test [8] concerns Escherichia coli. The experiment in a line: Minimum inhibitory concentration against Escherichia coli TolC- mutant in presence of membrane permeablizing agent polymyxin B. It is filed as functional.
Test [9] concerns Neisseria meningitidis. The experiment in a line: Minimum inhibitory concentration against Neisseria meningitides MC58 in presence of membrane permeablizing agent polymyxin B. Type of test: functional.
The subject of test [10] is Streptococcus pneumoniae. The experiment in a line: Minimum inhibitory concentration against Streptococcus pneumonia ATCC 6301. It is filed as functional.

By IC50 is commonly meant the midpoint of a concentration-inhibition curve. A low value points to inhibition by little substance. In general, MIC refers to the least concentration at which growth counts as inhibited. Turning to `O=C(Nc1cccc(O)c1C(=O)O)c1ccc(Br)c(Oc2ccccc2)c1`, the half-maximal inhibitory concentration (IC50) stood at 20 µM in test [1], 0.034 µM in test [2], 0.062 µM in [3] and 12.3 µM in [4]. Also, the minimal inhibitory concentration (MIC) in [5] is 11.3 mg/L (≈ 26.4 µM); in test [6], greater than 45 mg/L; in test [7] it was 45 mg/L (≈ 105 µM); in test [8], 2.8 mg/L; in test [9], 2.8 mg/L; in test [10], 45 mg/L (≈ 105 µM).
Take `CS(=O)(=O)c1ccc(-c2ccc(C(=O)Nc3ccccc3C(=O)O)cc2Oc2ccccc2)cc1`: the IC50 in test [1] was greater than 100 µM; in test [2], 0.003 µM; in test [3] it was 0.028 µM; in test [4], 24 µM. Further, the MIC in [5] is 22 mg/L (≈ 45.1 µM); in test [6] it was greater than 45 mg/L; in test [7], 45 mg/L (≈ 92.3 µM); in test [8], 5.6 mg/L; in test [9], 5.6 mg/L; in test [10], 45 mg/L (≈ 92.3 µM).
Consider `O=C(Nc1cccc(O)c1C(=O)O)c1ccc(-c2ccccc2)c(Oc2ccccc2)c1`, for which the IC50 in test [1] amounted to 2.4 µM; in [2] it was 0.004 µM; in test [3], 0.004 µM; in test [4], 3.8 µM. The minimum inhibitory concentration (MIC) is 5.6 mg/L (≈ 13.2 µM) in test [5]; greater than 45 mg/L in [6]; 22 mg/L (≈ 51.7 µM) in test [7]; 1.4 mg/L in test [8]; 1.4 mg/L in [9]; 22 mg/L (≈ 51.7 µM) in [10].
